In ChEMBL document CHEMBL4138195, “Discovery of novel propargylamine-modified 4-aminoalkyl imidazole substituted pyrimidinylthiourea derivatives as multifunctional agents for the treatment of Alzheimer's disease” (Eur J Med Chem, 2018):
Active and inactive are the calls of the source. The calls are words filed in the database; no cut-off is given here.

Columns and labels:
[1] = target: T1, Acetylcholinesterase (Rattus norvegicus, UniProt P37136); assay: Inhibition of AChE in rat cortex homogenate using acetylthiocholine iodide as substrate after 20 mins by Ellman's method
T1 sequence (P37136 whole entry): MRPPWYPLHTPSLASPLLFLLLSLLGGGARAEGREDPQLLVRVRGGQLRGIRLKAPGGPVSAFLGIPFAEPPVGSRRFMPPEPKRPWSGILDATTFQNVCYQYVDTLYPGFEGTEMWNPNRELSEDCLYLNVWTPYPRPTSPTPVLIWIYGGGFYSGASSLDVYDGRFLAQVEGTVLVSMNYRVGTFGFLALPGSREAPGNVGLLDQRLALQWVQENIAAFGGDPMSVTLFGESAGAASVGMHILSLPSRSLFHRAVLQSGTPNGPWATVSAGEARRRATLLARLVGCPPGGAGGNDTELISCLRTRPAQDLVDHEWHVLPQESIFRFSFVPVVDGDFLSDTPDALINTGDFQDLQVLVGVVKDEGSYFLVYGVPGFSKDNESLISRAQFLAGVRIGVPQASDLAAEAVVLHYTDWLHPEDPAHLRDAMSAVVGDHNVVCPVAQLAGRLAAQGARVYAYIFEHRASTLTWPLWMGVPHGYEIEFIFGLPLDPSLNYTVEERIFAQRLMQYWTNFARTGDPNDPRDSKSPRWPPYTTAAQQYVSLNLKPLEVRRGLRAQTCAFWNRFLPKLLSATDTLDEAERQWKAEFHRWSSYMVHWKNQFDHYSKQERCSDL

[2] = target: Butyrylcholinesterase (Rattus norvegicus, UniProt Q9JKC1); assay: Inhibition of BuChE in rat serum using butyrylthiocholine iodide as substrate after 20 mins by Ellman's method
[3] = Antioxidant activity assessed as trolox equivalent of AAPH radical scavenging activity preincubated for 10 mins followed by AAPH addition measured every 2 mins for 180 mins by ORAC-FL assay; format: functional
How it was run: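 Compound at 20 µM (diluted from 10 mM DMSO stock in 75 mM phosphate, pH 7.4) with fluorescein (0.117 µM diluted) for 10 min at 37 °C, then AAPH (40 mM solution) added. Fluorescence (ex 485/em 535) read every 2 min for 180 min. […] Triplicate wells, ≥3 runs.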

[4] = target: T2, Amine oxidase [flavin-containing] A (Homo sapiens, UniProt P21397); assay: Inhibition of recombinant human MAOA using p-tyramine as substrate preincubated for 15 mins followed by substrate addition measured after 15 mins by Amplex red reagent based fluorescence assay
T2 sequence (P21397 whole entry): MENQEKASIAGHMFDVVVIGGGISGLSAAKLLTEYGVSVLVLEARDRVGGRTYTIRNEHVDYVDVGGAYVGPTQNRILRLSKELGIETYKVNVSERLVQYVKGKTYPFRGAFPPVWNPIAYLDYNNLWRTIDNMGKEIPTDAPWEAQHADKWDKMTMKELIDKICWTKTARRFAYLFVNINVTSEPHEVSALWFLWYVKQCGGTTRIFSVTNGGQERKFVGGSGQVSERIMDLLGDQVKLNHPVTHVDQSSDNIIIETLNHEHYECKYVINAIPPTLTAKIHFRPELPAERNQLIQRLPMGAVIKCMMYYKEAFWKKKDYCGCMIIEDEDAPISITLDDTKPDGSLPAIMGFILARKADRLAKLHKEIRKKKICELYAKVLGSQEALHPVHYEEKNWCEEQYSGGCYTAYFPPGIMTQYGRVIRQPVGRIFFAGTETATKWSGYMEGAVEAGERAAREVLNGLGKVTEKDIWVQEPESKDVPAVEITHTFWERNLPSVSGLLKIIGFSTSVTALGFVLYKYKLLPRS

[5] = target: T3, Amine oxidase [flavin-containing] B (Homo sapiens, UniProt P27338)
T3 sequence (P27338 whole entry): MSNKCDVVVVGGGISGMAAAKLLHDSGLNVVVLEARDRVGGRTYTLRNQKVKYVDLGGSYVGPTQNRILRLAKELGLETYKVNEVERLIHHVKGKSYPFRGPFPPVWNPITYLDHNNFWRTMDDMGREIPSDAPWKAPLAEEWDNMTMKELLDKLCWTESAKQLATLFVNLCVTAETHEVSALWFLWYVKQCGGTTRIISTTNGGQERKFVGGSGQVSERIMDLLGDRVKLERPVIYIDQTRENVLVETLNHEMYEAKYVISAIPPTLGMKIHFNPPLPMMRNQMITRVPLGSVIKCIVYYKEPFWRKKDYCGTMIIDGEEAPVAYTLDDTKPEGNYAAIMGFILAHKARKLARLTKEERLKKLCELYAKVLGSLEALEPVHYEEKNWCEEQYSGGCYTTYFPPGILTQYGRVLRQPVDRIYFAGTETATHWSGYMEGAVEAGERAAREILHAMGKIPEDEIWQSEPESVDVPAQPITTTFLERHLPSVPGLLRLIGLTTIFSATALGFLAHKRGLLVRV

[6] = target: Butyrylcholinesterase (Rattus norvegicus) (UniProt Q9JKC1); assay: Inhibition of BuChE in rat serum at 40 uM using butyrylthiocholine iodide as substrate after 20 mins by Ellman's method
[7] = target: T2, Amine oxidase [flavin-containing] A; assay: Inhibition of recombinant human MAOA at 50 uM using p-tyramine as substrate preincubated for 15 mins followed by substrate addition measured after 15 mins by Amplex red reagent based fluorescence assay; conditions: 0.25 h
How it was run: (§1)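 Recombinant human MAO-A (12.5 µg/mL) or MAO-B (75 µg/mL) preincubated 15 min at 37 °C with compound (diluted from 10 mM DMSO stock in 50 mM KH2PO4, pH 7.4). Amplex Red working solution added: 2 mM p-tyramine (MAO-A) or benzylamine (MAO-B), 2 U/mL HRP. After 15 min at 37 °C, fluorescence read (ex 545/em 590), background from enzyme-free wells subtracted.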

[8] = Inhibition of Cu2+-induced amyloid beta (1 to 42 residues) (unknown origin) aggregation assessed as reduction in amyloid beta fibril load at 50 uM after 24 hrs by phosphotungstic acid staining-based transmission electron microscopic method
How it was run: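 Aβ1-42 (25 µM) ± CuCl2 (25 µM) ± compound (50 µM) in HEPES/NaCl pH 6.6, incubated 24 h at 37 °C. Aliquots placed on carbon-coated copper grids for 30 min, stained 20 s with 2% phosphotungstic acid, imaged by TEM. Clioquinol as comparator.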

[9] = Inhibition of Cu2+-mediated amyloid beta (1 to 42) peptide-induced cytotoxicity in E17 Sprague-Dawley rat primary cortical neurons assessed as neuroprotective activity by measuring increase in cell viability at 1 uM after 24 hrs by MTT assay
How it was run: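 Rat E17 primary cortical neurons after 9 days in culture. Aβ1-42 samples, prepared as for the dot blot (± Cu2+, ± compound), added to the cultures at 1 µM for 24 h. Viability by MTT, normalized to the vehicle group. EGCG and clioquinol as positive controls.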

[10] = target: T3, Amine oxidase [flavin-containing] B; assay: Inhibition of recombinant human MAOB at 50 uM using benzylamine as substrate preincubated for 15 mins followed by substrate addition measured after 15 mins by Amplex red reagent based fluorescence assay; conditions: 0.25 h
[11] = in vitro; conditions: PAMPA
[12] = organism: Rattus norvegicus; assay: Selectivity index, ratio of IC50 for BuChE in rat serum to IC50 for AChE in rat cortex homogenate; format: tissue-based
[13] = tested on: Cortical neurone; assay: Cytotoxicity against E17 Sprague-Dawley rat primary cortical neurons at 10 to 30 uM after 24 hrs by MTT assay; format: cell-based
[14] = in vitro; conditions: PAMPA, pH 7.4
[15] = organism: Homo sapiens; assay: Selectivity index, ratio of IC50 for recombinant human MAOA to IC50 for recombinant human MAOB; how it was run: as §1

Sequence of Butyrylcholinesterase (Q9JKC1 whole entry): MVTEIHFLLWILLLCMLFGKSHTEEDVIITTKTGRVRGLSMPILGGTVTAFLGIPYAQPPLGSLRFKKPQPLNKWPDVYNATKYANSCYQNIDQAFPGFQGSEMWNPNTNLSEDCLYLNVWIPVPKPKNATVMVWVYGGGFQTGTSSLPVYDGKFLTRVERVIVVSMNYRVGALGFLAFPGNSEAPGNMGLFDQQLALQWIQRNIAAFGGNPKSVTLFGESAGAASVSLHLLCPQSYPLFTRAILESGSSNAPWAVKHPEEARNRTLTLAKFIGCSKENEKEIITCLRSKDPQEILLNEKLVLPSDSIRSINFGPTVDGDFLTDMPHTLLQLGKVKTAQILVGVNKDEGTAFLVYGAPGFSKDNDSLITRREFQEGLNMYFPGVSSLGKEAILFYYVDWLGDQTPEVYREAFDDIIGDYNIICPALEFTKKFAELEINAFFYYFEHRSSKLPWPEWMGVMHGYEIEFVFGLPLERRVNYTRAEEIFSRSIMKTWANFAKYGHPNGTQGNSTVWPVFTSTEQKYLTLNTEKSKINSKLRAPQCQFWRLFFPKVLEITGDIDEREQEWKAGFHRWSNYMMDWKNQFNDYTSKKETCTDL
Sequence of Butyrylcholinesterase (Rattus norvegicus) (Q9JKC1 as listed by the source): as the sequence (Q9JKC1 whole entry) above

Structure (SMILES) | IC50 [1] | IC50 [2] | Activity (umolequiv/umol) [3] | IC50 [4] | IC50 [5] | inhibition [6] | inhibition at 50 µM [7] | inhibition [8] | Activity [9] | inhibition at 50 µM [10] | Papp at 12 h, 100 ug/ml [11] | Ratio IC50 [12] | Activity [13] | Papp at 18 h, 25 ug/ml [14] | Ratio IC50 [15]
C#CCN(C)CCCc1cn(-c2cc(NC(=S)NCC)ncn2)cn1 | 0.459 µM | > 40 µM | 0.447 | > 50 µM | 3.23 µM | 6.7% | 63.8% |  |  |  |  |  |  |  | 
Oc1c(I)cc(Cl)c2cccnc12 |  |  |  |  |  |  |  | Active | Active |  |  |  |  |  | 
C#CCNCCc1cn(-c2cc(NC(=S)NCC)ncn2)cn1 | 0.228 µM | > 40 µM | 1.27 | > 50 µM | > 50 µM | 8.73% | 54.2% |  |  | 19.2% | 3.24 ×10⁻⁶ cm/s | > 175 |  |  | 
C#CCNCCCc1cn(-c2cc(NC(=S)NCC)ncn2)cn1 | 0.381 µM | > 40 µM | 0.186 | > 50 µM | > 50 µM | 12.7% | 31.4% |  |  | 36.6% | 3.26 ×10⁻⁶ cm/s | > 105 |  |  | 
C#CCN(Cc1ccccc1)Cc1cn(-c2cc(NC(=S)NCC)ncn2)cn1 | 0.585 µM | > 40 µM |  | > 50 µM | > 50 µM | 9.28% | 17.8% |  |  | 18.4% |  | > 68 |  |  | 
COc1cc2c(cc1OC)C(=O)C(CC1CCN(Cc3ccccc3)CC1)C2 (stereo not drawn) [DONEPEZIL] |  |  |  |  |  |  |  |  |  |  |  |  | Non-Toxic |  | 
C#CCN(CC)CCc1cn(-c2cc(NC(=S)NCC)ncn2)cn1 | 1.34 µM | > 40 µM |  | > 50 µM | > 50 µM | 2.44% | 13% |  |  | 49.4% |  | > 30 |  |  | 
COc1ccc(CCN2CCC(Nc3nc4ccccc4n3Cc3ccc(F)cc3)CC2)cc1 [ASTEMIZOLE] |  |  |  |  |  |  |  |  |  |  | 8.48 ×10⁻⁶ cm/s |  |  | 11 ×10⁻⁶ cm/s | 
C#CCNCc1cn(-c2cc(NC(=S)NCC)ncn2)cn1 | 0.354 µM | > 40 µM | 1.18 | 4.33 µM | 5.24 µM | 15.2% |  |  |  |  | 2.78 ×10⁻⁶ cm/s | > 113 |  |  | 0.826
C#CCN(CCCC)Cc1cn(-c2cc(NC(=S)NCC)ncn2)cn1 | 0.675 µM | > 40 µM | 0.238 | > 50 µM | > 50 µM | 13.4% | 2.43% |  |  | 20.1% |  | > 59 |  |  | 
C#CCN(C)CCc1cn(-c2cc(NC(=S)NCC)ncn2)cn1 | 0.392 µM | > 40 µM | 1.24 | 9 µM | 12.4 µM | 8.91% |  |  |  |  | 3.33 ×10⁻⁶ cm/s | > 102 |  |  | 0.724
C#CCN(Cc1cn(-c2cc(NC(=S)NCC)ncn2)cn1)C(C)=O | 0.515 µM | > 40 µM | 1.17 | > 50 µM | > 50 µM | 5.15% | 4.83% |  |  | 1.17% |  | > 78 |  |  | 
C#CCN(CC)Cc1cn(-c2cc(NC(=S)NCC)ncn2)cn1 | 0.482 µM | > 40 µM | 1.38 | > 50 µM | > 50 µM | 10.5% | 6.71% |  |  | 35.1% |  | > 83 |  |  | 
C#CCN(CC#C)Cc1cn(-c2cc(NC(=S)NCC)ncn2)cn1 | 0.718 µM | > 40 µM | 0.585 | > 50 µM | > 50 µM | 4.97% | 15.5% |  |  | 42.1% |  | > 56 |  |  | 
C#CCN(CCC)Cc1cn(-c2cc(NC(=S)NCC)ncn2)cn1 | 0.485 µM | > 40 µM | 0.448 | > 50 µM | > 50 µM | 7.75% | 1.76% |  |  | 24.3% |  | > 83 |  |  | 
C#CCN(CC#N)CCc1cn(-c2cc(NC(=S)NCC)ncn2)cn1 | 0.597 µM | > 40 µM | 0.556 | > 50 µM | > 50 µM | 3.02% | 13.9% |  |  | 24.9% |  | > 67 |  |  | 
C#CCN(CC#N)Cc1cn(-c2cc(NC(=S)NCC)ncn2)cn1 | 0.707 µM | > 40 µM | 0.494 | > 50 µM | > 50 µM | 5.48% | 2.01% |  |  | 15.3% |  | > 57 |  |  | 
C#CCN1CCN(Cc2cn(-c3cc(NC(=S)NCC)ncn3)cn2)CC1 | 0.482 µM | > 40 µM | 1.03 | > 50 µM | > 50 µM | 7.3% | 9.22% |  |  | 13.3% |  | > 83 |  |  | 
